Assay results published in article PMC8710994 (Redox Biology, 2021).
Values belong to the compound of their own block, whether it stands above or below them.

Tests used:
[1] = system: APAP-induced acute liver injury; test: APAP-induced acute liver injury in mice; assay type: in vivo, C57BL/6 male mice
[2] = MTT cytotoxicity assay, LO2; assay type: cell-based, human; settings: human, LO2 cells
Keap1–Nrf2 interaction [3] = biological target: T1, Keap1–Nrf2 interaction (Homo sapiens, UniProt Q14145); test: Fluorescence polarization; settings: read-out: Keap1–Nrf2 binding inhibition IC50; FP assay
Keap1 and Nrf2 binding = Keap1 and Nrf2 binding (Homo sapiens, UniProt Q14145); test: Competitive assay; settings: competitive inhibitor, double-reciprocal plot
Summary of the method: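 Fluorescence polarisation kit assay. Diluted Keap1 ([…]) was combined with Nrf2 peptide (1 μM stock), BSA and test compound in kit buffer. The mix was incubated 0.5 h at ambient temperature and read at excitation 485 nm, emission 535 nm. For the competitive format, wells held […] Nrf2 with test compound at several concentrations.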

Keap1 [4] = biological target: T2, Keap1 (Homo sapiens, UniProt Q14145); test: Isothermal titration calorimetry with recombinant Keap1; assay type: binding
Summary of the method: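 Human His6-Keap1 was expressed in E. coli BL21(DE3) (1 mM IPTG, 37 °C, 4 h) and purified on a His column. Protein and test compound were dialysed into 20 mM Bis-Tris, 150 mM NaCl, 2 mM DTT. Compound (200 μM) was titrated into protein (20 μM) in 19 × 2 μL injections, 150 s apart, at 25 °C and 750 rpm. Control titrations were included; data were fitted with a composite model.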

Nrf2 [5] = biological target: T3, Nrf2 (Homo sapiens, UniProt Q16236); test: Isothermal titration calorimetry with recombinant Nrf2; assay type: binding; settings: 200 μM of 1 titrated into Nrf2 (20 μM)
T3 sequence (Q16236 1-605): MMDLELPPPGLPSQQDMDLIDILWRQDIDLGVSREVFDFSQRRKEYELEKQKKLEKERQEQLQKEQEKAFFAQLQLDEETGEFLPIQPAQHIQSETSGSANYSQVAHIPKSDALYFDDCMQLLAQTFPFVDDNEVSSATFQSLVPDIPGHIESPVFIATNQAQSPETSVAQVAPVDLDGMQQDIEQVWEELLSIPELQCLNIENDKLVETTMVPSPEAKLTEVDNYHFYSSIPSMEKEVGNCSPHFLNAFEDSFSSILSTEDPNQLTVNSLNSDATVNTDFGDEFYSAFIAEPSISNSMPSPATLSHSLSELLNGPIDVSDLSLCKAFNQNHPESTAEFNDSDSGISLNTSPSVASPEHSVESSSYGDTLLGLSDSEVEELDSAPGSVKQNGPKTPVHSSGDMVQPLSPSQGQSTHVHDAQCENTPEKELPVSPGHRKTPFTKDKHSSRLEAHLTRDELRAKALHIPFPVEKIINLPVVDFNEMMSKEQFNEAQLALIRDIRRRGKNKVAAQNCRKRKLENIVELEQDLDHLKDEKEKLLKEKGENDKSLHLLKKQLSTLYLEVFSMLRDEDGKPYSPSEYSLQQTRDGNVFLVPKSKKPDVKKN

Keap1 [6] = biological target: T2, Keap1; test: Cellular thermal shift assay; assay type: cell-based; settings: 1 at 5.0 μM, LO2 cell lysates
Summary of the method: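 LO2 lysate from 2 × 10^6 cells was diluted in PBS and split into equal aliquots. Aliquots were treated with test compound (5.0 μM) or DMSO for 30 min at room temperature, then heated individually across a temperature series. They were centrifuged, and supernatants were run on SDS-PAGE and immunoblotted for Keap1.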

Nrf2 [7] = biological target: T3, Nrf2; test: Cellular thermal shift assay; assay type: cell-based; settings: 1 at 5.0 μM, LO2 cell lysates
[8] = Stability by UV-Vis and 1H NMR over 7 days; assay type: physicochemical; settings: 4:1 acetonitrile/aqueous medium, seven days
LO2 cells [9] = test: Cellular uptake in LO2 cells by ICP-MS; assay type: in vitro ADME, human; settings: 5 μM
Summary of the method: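 LO2 cells were incubated with test compound at 5 μM for varying times. Iridium was then quantified by ICP-MS in whole cells and in separated nuclear and cytoplasmic fractions. Three independent experiments were run, shown as mean ± standard deviation; one-way ANOVA with Tukey's test.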

Keap1–Nrf2 interaction [10] = biological target: T1, Keap1–Nrf2 interaction; test: Co-immunoprecipitation of Keap1 and Nrf2 in LO2 cells; assay type: cell-based; settings: 5.0 μM, 8 h
Nrf2 [11] = test: Nrf2 nuclear translocation in LO2 cells; assay type: cell-based, human; settings: after 1 h
LO2 cells [12] = test: ROS detection; assay type: cell-based, human; settings: 5 μM, 8 h
Summary of the method: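 LO2 cells were treated with H2O2 (800 μM, 3 h) and test compound (5 μM, 8 h). Cells were labelled with 5 μM H2DCF-DA in serum-free DMEM at 37 °C for 30 min, washed, and imaged by confocal microscopy at excitation 488 nm, emission 525 nm.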

proteasome = test: Proteasome activity fluorometric assay kit; assay type: cell-based, human; settings: 5 μM, 8 h
Summary of the method: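 LO2 cells were treated 8 h with test compound (5 μM). Proteasome activity was then measured with a commercial fluorometric kit, with MG132 as positive control.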

LO2 cells [13] = test: Mitochondrial membrane potential by rhodamine 123 staining in LO2 cells; assay type: cell-based, human; settings: 5 μM, 8 h
Summary of the method: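 LO2 cells were attached overnight, then treated 8 h with test compound (5 μM). CCCP (10 μM, 1 h) was the positive control. Cells were stained with rhodamine 123 (5 μg/mL, 30 min) for fluorescence microscopy. For quantitation, washed cells at 1.0 × 10^5 cells/mL were stained at 37 °C in the dark for 30 min and read by spectrofluorometer at excitation 505 nm, emission 534 nm.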

HO-1 and NQO1 = HO-1 and NQO1 levels in LO2 cells by Western blotting; assay type: cell-based, human
LO2 cells [14] = test: MTT cytotoxicity assay, LO2; assay type: cell-based, human; settings: read-out: cytotoxicity IC50; LO2, MTT, 48 h
LO2 cells [15] = test: Cytoprotection against APAP-induced cytotoxicity in LO2 cells; assay type: cell-based, human
[16] = Pharmacokinetic profile in mouse plasma by ICP-MS; assay type: in vivo; settings: mice
Summary of the method: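 After an overnight fast, C57BL/6J mice received test compound at 5.0 mg kg−1 i.p. Blood was collected into EDTA-2Na at 0, 0.5, 1, 2, 6, 12, 24 and 48 h. Plasma iridium was quantified by ICP-MS, n = 4, shown as mean ± SD.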

mice = test: Toxicity evaluation and organ distribution in mice; assay type: in vivo
Summary of the method: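 Mice received test compound at 2.5 or 5.0 mg kg−1 i.p.; body and organ weights were recorded after 6 h. Organ index = organ wet weight/body weight × 100%; the figure legend reports indexes at 12 h, n = 5. About 100 mg tissue was ground in liquid nitrogen, nitric-acid digested, and analysed for iridium by ICP-MS. Organs were fixed 24 h, sectioned at 4 μm, and H&E stained.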

[17] = 1 at 5.0 mg kg−1, 6 h after APAP challenge

T2 sequence (Q14145 whole entry): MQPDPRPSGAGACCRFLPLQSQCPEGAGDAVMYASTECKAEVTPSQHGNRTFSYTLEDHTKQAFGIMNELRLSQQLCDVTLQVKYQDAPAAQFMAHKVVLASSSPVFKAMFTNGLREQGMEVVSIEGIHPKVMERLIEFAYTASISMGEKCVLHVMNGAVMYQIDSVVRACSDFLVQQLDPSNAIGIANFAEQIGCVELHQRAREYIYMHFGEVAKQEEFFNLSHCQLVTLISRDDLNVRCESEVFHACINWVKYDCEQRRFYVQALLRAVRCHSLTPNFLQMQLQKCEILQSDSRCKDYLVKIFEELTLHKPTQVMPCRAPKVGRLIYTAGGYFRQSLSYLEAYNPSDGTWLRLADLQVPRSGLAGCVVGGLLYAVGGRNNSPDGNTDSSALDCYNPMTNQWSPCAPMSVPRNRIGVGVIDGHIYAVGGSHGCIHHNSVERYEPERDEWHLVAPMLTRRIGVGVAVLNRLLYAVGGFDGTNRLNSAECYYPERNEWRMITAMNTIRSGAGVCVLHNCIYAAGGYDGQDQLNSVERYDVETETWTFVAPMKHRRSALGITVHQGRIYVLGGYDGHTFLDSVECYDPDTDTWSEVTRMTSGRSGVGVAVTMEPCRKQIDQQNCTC
T1 sequence (Q14145 whole entry): as above
Keap1 and Nrf2 binding, sequence (Q14145 whole entry): as above

Compound: CC(=O)Nc1ccc(O)cc1 [APAP, Acetaminophen, reference compound]
- serum ALT, maximum level ([1]; 12 h after APAP challenge): 3334.98 U/L
- serum AST, maximum level ([1]; 12 h after APAP challenge): 2002.31 U/L
- serum ALT ([1]; 48 h after APAP challenge): 608.41 U/L
- serum AST ([1]; 48 h after APAP challenge): 488.20 U/L
- increase in serum ALT compared with the control group ([1]; APAP 400 mg kg−1): 188 fold
- increase in serum AST compared with the control group ([1]; APAP 400 mg kg−1): 216 fold
- percentage of necrotic liver areas ([1]; APAP 400 mg kg−1 i.p. alone (model group)): 21.01%

Compound: Clc1cc(-c2ccccc2)nc2ccccc12 [Ligand 7, 4-chloro-2-phenylquinoline]
- IC50 at 48 h [2]: > 100 µM

Compound: Cc1ccc2ccc3ccc(C)nc3c2n1 [Ligand 8, 2,9-dimethyl-1,10-phenanthroline]
- IC50 at 48 h [2]: > 100 µM

- IC50 (Keap1–Nrf2 interaction [3]): 1.09 µM
- Ki (Keap1 and Nrf2 binding): 1.03 µM
- -TΔS (ITC) (Keap1 [4]; Keap1): -1.64 kcal/mol
- stoichiometry N (ITC) (Keap1 [4]; Keap1): 0.962 ± 0.026
- ΔG (ITC) (Keap1 [4]; Keap1): -8.39 kcal/mol
- ΔH (ITC) (Keap1 [4]; Keap1): -6.75 kcal/mol
- Kd (Keap1 [4]; read-out: Kd (ITC), 200 μM of 1 titrated into Keap1 (20 μM), 25 °C): 0.71 ± 0.79 µM
- binding to Nrf2 by ITC (Nrf2 [5]): no binding was observed
- shift of Keap1 melting curve (Keap1 [6]): ca. 6 °C
- shift of Nrf2 melting curve (Nrf2 [7]): no significant shift
- stability [8]: good stability
- cellular permeability (iridium levels in nucleus and cytoplasm) (LO2 cells [9]): good cellular permeability
- elimination half-life ([16]; 5 mg kg−1 i.p.): 12 h
- maximum mean peak area in plasma (Cmax) ([16]; 5.0 mg kg−1 i.p.): 13700 ng/mL
- Cmax ([16]; read-out: maximum mean peak area in plasma (Cmax), 5.0 mg kg−1 i.p.): 13.4 µM
Compound: [Ir (clpq)2 (2,9-dmphen)](PF6) [Complex 1]
- Nrf2 co-precipitated with Keap1 (Keap1–Nrf2 interaction [10]): reduction of Nrf2 co-precipitated with Keap1
- Nrf2 accumulation in the nucleus (Nrf2 [11]): induced Nrf2 accumulation in the nucleus
- effect on ROS elevation (LO2 cells [12]): no significant effect
- effect on proteasomal inhibition (proteasome): no significant effect
- effect on mitochondrial dysfunction (LO2 cells [13]): no significant effect
- levels of HO-1 and NQO1 (HO-1 and NQO1; 6 h treatment): increased
- increase of HO-1 and NQO1 levels in Keap1 knockdown cells versus control cells (HO-1 and NQO1; Keap1 siRNA): less effective
- increase of HO-1 and NQO1 levels after Nrf2 knockdown (HO-1 and NQO1; Nrf2 siRNA): muted
- IC50 (LO2 cells [14]): 48 µM
- cell viability of LO2 cells after treatment with APAP (LO2 cells [15]): dose-dependent restoration of cell viability
- reductions of AST levels ([1]; 1 (5 mg/kg), time intervals 6, 12, 24 and 48 h after APAP): 32.29–53.62%
- decrease of serum ALT [1, 17]: 23.5%
- decrease of serum AST [1, 17]: 25.2%
- percentage of necrotic liver areas ([1]; APAP 400 mg kg−1 + 1 at 2.5 mg kg−1 i.p. once daily for five days): 16.04%
- percentage of necrotic liver areas ([1]; APAP 400 mg kg−1 + 1 at 5.0 mg kg−1 i.p. once daily for five days): 8.99%
- Nrf2 levels in the nucleus (liver) in comparison to the APAP group ([1]; mice, APAP + 1): significantly increased
- protein expression of Keap1 (liver) ([1]; mice, APAP + 1): remained basal
- organ damage (organ morphology, organ index, H&E) (mice; 5.0 mg kg−1 i.p., 6, 12 and 24 h): did not cause organ damage
- concentration in various organs (ICP-MS) (mice; i.p., 6 h): mainly concentrated in the liver and kidney
